Measurements: ChEMBL document CHEMBL3526119, “Effect of the CYP2C8 genotype on the pharmacokinetics and pharmacodynamics of repaglinide” (Drug Metab Dispos, 2011)

Assays:
Format in all cases: ADME, organism-based
[1] = AUC (0 to infinity) in healthy white human with SLCO1B1 521TT/CYP2C8*1/*1 combined genotype at 2 mg, po; parameters: dose 2 mg, route oral, time infinity; details: plasma
Summary of the method: (§1)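 Healthy Caucasians genotyped for CYP2C8*3 and SLCO1B1 521T>C were given a single oral 2 mg dose of repaglinide, and alcohol, caffeine and grapefruit were withheld. Plasma was sampled before dosing and at 15 times from 0.25 to 24 h. Drug was measured by LC-MS/MS against diclofenac internal standard, linear 0.098–79.139 µg/L. Noncompartmental analysis: Cmax taken as observed; AUC by linear/log-linear trapezoidal rule extrapolated to infinity.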

[2] = Cmax in healthy white human with SLCO1B1 521TC/CYP2C8*1/*1 combined genotype at 2 mg, po; parameters: dose 2 mg, route oral; details: in vivo; summary of the method: as §1
[3] = Oral clearance in healthy white human at 2 mg, po; details: in vivo
Summary of the method: (§2)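 Repaglinide was assayed by LC-MS/MS with diclofenac internal standard (LLOQ 0.098 µg/L). Noncompartmental analysis gave AUC by linear/log-linear trapezoidal rule extrapolated to infinity. Weight-adjusted oral clearance = dose/(AUC × body weight).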

[4] = Cmax in healthy white human with SLCO1B1 521TT/CYP2C8*1/*1 combined genotype at 2 mg, po; parameters: dose 2 mg, route oral; details: in vivo; summary of the method: as §1
Homo sapiens [5] = experiment: Mean change in blood glucose concentration in healthy white human plasma with CYP2C8*1/*1 genotype at 2 mg, po up to 6 hrs; details: in vivo
Summary of the method: (§3)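 Single 2 mg oral dose in healthy Caucasian volunteers genotyped for CYP2C8*3, with SLCO1B1 521T>C also typed. […] Mean change is the average difference between values up to 6 h post-dose and baseline. Fasting lasted to 6 h. Mean with 95% CI or SD by genotype group.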

[6] = Cmax in healthy white human with SLCO1B1 521CC/CYP2C8*1/*3 combined genotype at 2 mg, po; parameters: dose 2 mg, route oral; details: in vivo; summary of the method: as §1
Homo sapiens [7] = experiment: Mean change in insulin concentration in healthy white human plasma with SLCO1B1 521TC/CYP2C8*1/*3 combined genotype at 2 mg, po; details: in vivo
Summary of the method: (§4)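 Healthy Caucasians got a single 2 mg oral dose and were genotyped for CYP2C8*3 and SLCO1B1 521T>C. Plasma insulin was sampled from pre-dose to 6 h and measured by solid-phase enzyme-labelled chemiluminescent immunometric assay (calibration 2–300 mU/l). Mean change is the average of post-dose values minus baseline up to 6 h, summarised per genotype group.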

Homo sapiens [8] = experiment: Mean change in blood glucose concentration in healthy white human plasma SLCO1B1 521CC/CYP2C8*1/*3 combined genotype at 2 mg, po; details: in vivo
Summary of the method: (§5)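 Venous blood glucose was read at each blood sampling time after a single oral 2 mg dose, with fasting up to 6 h. […] Maximal change is the largest change from baseline. Mean change is the average difference between values up to 6 h post-dose and baseline.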

Homo sapiens [9] = experiment: Mean change in insulin concentration in healthy white human plasma with SLCO1B1 521TC/CYP2C8*3/*3 combined genotype at 2 mg, po; details: in vivo; summary of the method: as §4
[10] = Terminal half life in healthy white human with CYP2C8*3/*3 genotype at 2 mg, po; details: in vivo, read-out: beta t1/2 (converted)
Summary of the method: (§6)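 Single oral 2 mg dose; plasma sampled pre-dose and from 0:15 to 24 h post-dose (15 samples). Repaglinide measured by LC-MS/MS with diclofenac internal standard; calibration 0.098–79.139 µg/L. Noncompartmental analysis; AUC by linear/log-linear trapezoidal rule extrapolated to infinity. Reported as mean with 95% CI for all subjects and for each CYP2C8*3 genotype group.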

Homo sapiens [11] = experiment: Mean change in insulin concentration in healthy white human plasma with SLCO1B1 521TC/CYP2C8*1/*1 combined genotype at 2 mg, po; details: in vivo; summary of the method: as §4
[12] = Cmax in healthy white human with SLCO1B1 521TT/CYP2C8*1/*3 combined genotype at 2 mg, po; parameters: dose 2 mg, route oral; details: in vivo; summary of the method: as §1
[13] = Terminal half life in healthy white human with CYP2C8*1/*3 genotype at 2 mg, po; details: in vivo, read-out: beta t1/2 (converted); summary of the method: as §6
Homo sapiens [14] = experiment: Maximal change in blood glucose concentration in healthy white human plasma with CYP2C8*3/*3 genotype at 2 mg, po up to 6 hrs; details: in vivo; summary of the method: as §5
Homo sapiens [15] = experiment: Mean change in insulin concentration in healthy white human plasma with SLCO1B1 521CC/CYP2C8*1/*3 combined genotype at 2 mg, po; details: in vivo; summary of the method: as §4
[16] = Oral clearance in healthy white human with CYP2C8*3/*3 genotype at 2 mg, po; details: in vivo; summary of the method: as §2
Homo sapiens [17] = experiment: Maximal change in blood glucose concentration in healthy white human plasma with CYP2C8*1/*3 genotype at 2 mg, po up to 6 hrs; details: in vivo; summary of the method: as §5
Homo sapiens [18] = experiment: Mean change in blood glucose concentration in healthy white human plasma SLCO1B1 521TC/CYP2C8*1/*1 combined genotype at 2 mg, po; details: in vivo; summary of the method: as §5
[19] = Cmax in healthy white human with CYP2C8*3/*3 genotype at 2 mg, po; parameters: dose 2 mg, route oral; details: in vivo; summary of the method: as §1
Homo sapiens [20] = experiment: Mean change in blood glucose concentration in healthy white human plasma with CYP2C8*1/*3 genotype at 2 mg, po up to 6 hrs; details: in vivo; summary of the method: as §3
Homo sapiens [21] = experiment: Mean change in blood glucose concentration in healthy white human plasma with CYP2C8*3/*3 genotype at 2 mg, po up to 6 hrs; details: in vivo; summary of the method: as §3
Homo sapiens [22] = species: Homo sapiens; experiment: Maximal change in blood glucose concentration in healthy human plasma with SLCO1B1 521CC genotype at 0.5 mg
[23] = Cmax in healthy white human at 2 mg, po; parameters: dose 2 mg, route oral; details: in vivo; summary of the method: as §1
[24] = Cmax in healthy white human with SLCO1B1 521CC/CYP2C8*3/*3 combined genotype at 2 mg, po; parameters: dose 2 mg, route oral; details: in vivo; summary of the method: as §1
[25] = Oral bioavailability in human; details: in vivo
Homo sapiens [26] = experiment: Mean change in blood glucose concentration in healthy white human plasma SLCO1B1 521TT/CYP2C8*3/*3 combined genotype at 2 mg, po; details: in vivo; summary of the method: as §3
Homo sapiens [27] = experiment: Mean change in blood glucose concentration in healthy white human plasma at 2 mg, po up to 6 hrs; details: in vivo; summary of the method: as §3
[28] = Tmax in healthy white human with CYP2C8*3/*3 genotype at 2 mg, po; details: in vivo
Homo sapiens [29] = experiment: Maximal change in blood glucose concentration in healthy white human plasma with CYP2C8*1/*1 genotype at 2 mg, po up to 6 hrs; details: in vivo; summary of the method: as §5
[30] = Tmax in healthy white human with CYP2C8*1/*3 genotype at 2 mg, po; details: in vivo
[31] = AUC (0 to infinity) in healthy white human with SLCO1B1 521TC/CYP2C8*1/*1 combined genotype at 2 mg, po; parameters: dose 2 mg, route oral, time infinity; details: plasma; summary of the method: as §1
Homo sapiens [32] = experiment: Mean change in blood glucose concentration in healthy white human plasma SLCO1B1 521TC/CYP2C8*1/*3 combined genotype at 2 mg, po; details: in vivo; summary of the method: as §5
[33] = Terminal half life in healthy white human at 2 mg, po; details: in vivo, read-out: beta t1/2 (converted); summary of the method: as §6
Homo sapiens [34] = experiment: Mean change in insulin concentration in healthy white human plasma with SLCO1B1 521TT/CYP2C8*1/*1 combined genotype at 2 mg, po; details: in vivo; summary of the method: as §4
[35] = AUC (0 to infinity) in healthy white human with SLCO1B1 521TT/CYP2C8*3/*3 combined genotype at 2 mg, po; parameters: dose 2 mg, time infinity, route oral; details: plasma; summary of the method: as §1
Homo sapiens [36] = experiment: Mean change in insulin concentration in healthy white human plasma with CYP2C8*1/*1 genotype at 2 mg, po up to 6 hrs; details: in vivo; summary of the method: as §4

Work on CCOc1cc(CC(=O)N[C@@H](CC(C)C)c2ccccc2N2CCCCC2)ccc1C(=O)O [REPAGLINIDE] yielded an AUC(0-inf) [1] of 92.3 ng·h/mL, a Cmax [2] of 83.7 ng/mL and a CL/F [3] of 7.67 mL/min/kg. It also gave a Cmax [4] of 52.5 ng/mL, an Activity (Homo sapiens [5]) of -0.42 mM and a Cmax [6] of 17.7 ng/mL. The Activity (Homo sapiens [7]) was 5.6 mU/l, the Activity (Homo sapiens [8]) was -0.2 mM and the Activity (Homo sapiens [9]) was 1.5 mU/l. It also gave a half-life [10] of 1.3 h, an Activity (Homo sapiens [11]) of 5.7 mU/l and a Cmax [12] of 57 ng/mL. It also gave a half-life [13] of 1.3 h, an Activity (Homo sapiens [14]) of -1.48 mM and an Activity (Homo sapiens [15]) of 0.6 mU/l. The CL/F [16] was 8 mL/min/kg, the Activity (Homo sapiens [17]) was -1.83 mM and the Activity (Homo sapiens [18]) was -0.5 mM. For the same compound, the Cmax [19] was 38.5 ng/mL, the Activity (Homo sapiens [20]) was -0.65 mM and the Activity (Homo sapiens [21]) was -0.5 mM. It also gave an Activity (Homo sapiens [22]) of 2.3 mM, a Cmax [23] of 52.8 ng/mL and a Cmax [24] of 67.9 ng/mL. For the same compound, the bioavailability [25] was 60%, the Activity (Homo sapiens [26]) was -0.1 mM and the Activity (Homo sapiens [27]) was -0.53 mM. The Tmax [28] was 0.9 h, the Activity (Homo sapiens [29]) was -1.62 mM and the Tmax [30] was 0.8 h. For the same compound, the AUC(0-inf) [31] was 146 ng·h/mL, the Activity (Homo sapiens [32]) was -1 mM and the half-life [33] was 1.3 h. The Activity (Homo sapiens [34]) was 7.1 mU/l, the AUC(0-inf) [35] was 116 ng·h/mL and the Activity (Homo sapiens [36]) was 6.7 mU/L.
